The test can be described thus: yeast TOR pathway reporter LAP4-GFP change – cell-based, cherry picks, flow cytometry, mother/daughter gates, confirmation (AID 2271).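 Further: ratio of sample to DMSO plate mean so 100% equals DMSO level.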 The note with it: S. cerevisiae LAP4-GFP strain, 3 h, measured here: mother cell gate response, at 10 µM, stronger effect = higher value, 100 means same as DMSO control. Put shortly: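 Test system: GFP-fusion yeast strain. Medium: synthetic complete (SC) yeast growth medium. Timing: 3 h treatment at 30 °C with rotation. Measured by: GFP by flow cytometry. Control set: positive rapamycin (400 ng/mL), negative DMSO.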
In general terms: In flow cytometry, cells or beads pass a laser one at a time.
Compound `Cc1c(O)nc(SC2CC(=O)N(c3ccccc3)C2=O)[nH]c1=O` (stereo not given) registered a GFP response relative to DMSO of 107%. Next, `COC(=O)c1ccc(/C=N\NC(=O)c2ccc(C)cc2Cl)cc1`: 95.1%; `Cc1cccc(CS(=O)(=O)c2ncc(Cl)c(C(=O)NCc3ccccc3)n2)c1`: 108%; `Cc1ccc(S(=O)(=O)N2CCCC2C(=O)OCc2ccco2)cc1` (stereo not given): 92.1%. The figure for `Clc1ccc(N=c2ssnc2Cl)cc1` is 161%; for `O=C1c2ccccc2C(=O)C2OC12` (stereo not given) it is 201%.

In turn, `CCCc1[nH]nc2c1C(c1ccc(OC)cc1OC)C(C#N)=C(N)O2` (stereo not given) yielded a GFP response relative to DMSO of 95.1%. The compound `O=[N+]([O-])c1ncccc1OCc1ccc(-c2ccccc2)cc1` had a GFP response relative to DMSO of 131%. The figure for `C/C(=N/NS(=O)(=O)c1ccccc1)c1ccc(NC(=O)C(F)(F)F)cc1` is 94.6%. The compound `O=C1c2ccsc2SCCN1Cc1ccccc1` had a GFP response relative to DMSO of 114%. Next, `CCc1ccc(-c2csc(NC(=O)COC(=O)CCc3nc4ccccc4s3)n2)cc1`: 98.4%; `COc1ccc(-c2nn(-c3ccccc3)cc2C(=O)NC(=S)NNC(=O)c2ccncc2)cc1`: 105%.

As to `CCOC(=O)Cc1csc(NC(=O)CSc2nnc(-c3ccc(C)cc3)o2)n1`, the GFP response relative to DMSO is 101%. Next, `CCOC(=O)C1=C(Cc2ccc(Cl)cc2)C(=O)c2ccccc2C1=O`: 111%. The figure for `COC(=O)c1ccc(N2C(=O)CC(SCCN)C2=O)cc1` (stereo not given) is 100%; for `O=S1(=O)Nc2c(ccc3cccnc23)-c2ccccc21` it is 163%; for `Cc1cccc2c1NC(=O)/C2=C\C(=O)c1cccs1` it is 160%. Compound `Nc1cccnc1S(=O)(=O)c1cccc(C(F)(F)F)c1` yielded a GFP response relative to DMSO of 94%. Next, `CC(Oc1ccc(Br)cc1)C(=O)Nc1nc(-c2ccccn2)cs1` (stereo not given): 258%.

For the compound `O=C1Nc2ccccc2C(=O)C1(Cl)Cc1ccccc1` (stereo not given), the GFP response relative to DMSO came out at 134%.

For the compound `Cc1ccc(C(c2cc(Cl)c3cccnc3c2O)N2CCN(C)CC2)cc1` (stereo not given), the GFP response relative to DMSO was 208%.

`Cc1ccc(C)c(NC(=O)c2ccccc2O)c1`: the GFP response relative to DMSO was found to be 112%.

As to `CN(C)CCCNc1cc(C(C)(C)C)nc2c(-c3ccc(Cl)cc3)cnn12`, the GFP response relative to DMSO was 118%. Next, `O=C(O)c1ccc(N/N=C/c2c(F)cccc2Cl)cc1`: 124%; `O=C(O)c1ccccc1C(=O)N1CCN(c2cccc(Cl)c2)CC1`: 96.5%. Next, `O=C(COC(=O)CCc1nc2ccccc2s1)Nc1nc(-c2ccccc2)cs1`: 97.2%; `O=[N+]([O-])c1cc(O)c2ncccc2c1`: 204%; `NC1=NC(=O)C(CC(=O)c2ccc(Cl)cc2)S1` (stereo not given): 107%. The figure for `NC(=O)C1CCN(C(=S)NCCc2ccccc2)CC1` is 93.4%; for `COc1ccc(-c2cc(C(F)(F)F)nc(S(C)(=O)=O)n2)cc1` it is 133%; for `Oc1c(C(Nc2cccc(C(F)(F)F)c2)c2ccncc2)ccc2cccnc12` (stereo not given) it is 136%. For `CC(=O)Nc1cccc(Oc2ccc(-c3noc(C)n3)cc2)c1`, the GFP response relative to DMSO worked out at 102%. Next, `N#C/C(C(=O)Nc1ccc(Cl)cc1)=C(/S)Nc1ccccc1`: 104%. Regarding `COc1ccc(NC2=C(Cl)C(=O)N(CCc3ccccc3)C2=O)c(OC)c1`, the GFP response relative to DMSO stood at 104%. The figure for `CCN=C(NCC)SC1CC(=O)N(c2cccc(OCC)c2)C1=O` (stereo not given) is 98.3%; for `Cn1c(=O)[nH]c(=O)c2c1nc(N1CCCCC1)n2CCOc1ccccc1` it is 102%. `CC(=O)Nc1ccc(NC(=O)c2nc(S(=O)(=O)Cc3ccccc3)ncc2Cl)cc1` gave a GFP response relative to DMSO of 105%. Turning to `COc1cc(CCN2C(=O)c3cccc4cccc(c34)C2=O)c(S(=O)(=O)NCCCO)cc1OC`, the GFP response relative to DMSO amounted to 94.6%.

In turn, `CCOc1cc(C)c(S(=O)(=O)N2CCCC2)cc1C` had a GFP response relative to DMSO of 145%. Next, `CC1CCCCN1S(=O)(=O)c1ccc(C(=O)Nc2nnc(-c3ccccc3Cl)o2)cc1` (stereo not given): 91.9%.

The values are drawn from PubChem BioAssay.
